The results in this text go back to ChEMBL document CHEMBL1123614, “Effects of [(N-alkyl-1,3-dioxo-1H,3H-isoindolin-5-yl)oxy]alkanoic acids, [(N-alkyl-1-oxo-1H,3H-isoindolin-5-yl)oxy]butanoic acids, and related derivatives on chloride influx in primary astroglial cultures” (J Med Chem, 1987).

Type in all cases: functional, organism-based
The species named for assay [1] is Rattus norvegicus. Put plainly: Reduction of Astrocyte intracellular chloride concentration at 0.1 mM. A digest of the protocol: (§1)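 Primary rat astrocyte cultures (1–4-day-old Sprague-Dawley pups, oligodendrocytes not removed, >90% astrocytes) grown 3–5 weeks in serum BME. Cells equilibrated 60 min at 37 °C in chloride-HCO3 Hepes medium. Cells washed with ice-cold 0.32 M sucrose. Counts, minus time-0 background, normalized to Lowry protein. Reported as % of vehicle control ± SD, n = 4.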

For assay [2], the species on record is Rattus norvegicus. Briefly: Reduction of Astrocyte intracellular chloride concentration at 0.05 mM. Summed up:
as §1

Assay [3] is filed under the species Rattus norvegicus. Briefly: Reduction of Astrocyte intracellular chloride concentration at 1 mM. A digest of the protocol:
as §1

The species named for assay [4] is Rattus norvegicus. Put plainly: Reduction of Astrocyte intracellular chloride concentration at 0.01 mM. Summed up:
as §1

Assay [5] is filed under the species Rattus norvegicus. Briefly: Reduction of Astrocyte intracellular chloride concentration at 0.05 mM; No data. Summed up: as §1
Where [6] appears, read: 0.5 mM, in the assay text read “0.5 mM” for “0.05 mM”.

For the compound `O=C(O)CCCOc1cc2c(cc1Cl)C(=O)N(C1CCCC1)C2`, the Concentration in the assay filed under Rattus norvegicus [1] is 115%. For the compound `CCCN1C(=O)c2ccc(OCCCC(=O)O)cc2C1=O`, the Concentration came to 67% in the assay listed under Rattus norvegicus [1] and 80% in the assay filed under Rattus norvegicus [2] (0.05 mM). The matching figures for `O=C(O)CCCOc1ccc2c(c1)C(=O)NC2=O`: 93% and 88%.

As for `CCCCN1C(=O)c2ccc(OCCCC(=O)O)cc2C1=O`, the Concentration in the assay filed under Rattus norvegicus [1] is 88%; in the assay listed under Rattus norvegicus [2] (0.05 mM), 69%. As to `CCCN1Cc2cc(OCCCC(=O)O)ccc2C1=O`, the results for the Concentration in the assay listed under Rattus norvegicus [1] and in the assay filed under Rattus norvegicus [2] (0.05 mM) were 98% and 76%, respectively.

With `O=C(O)COc1ccc2c(c1)C(=O)N(C1CCCCC1)C2=O`, the results for the Concentration in the assay filed under Rattus norvegicus [1] and in the assay listed under Rattus norvegicus [2] (0.05 mM) were 94% and 87%, respectively.

Regarding `CN1C(=O)c2ccc(OCCCC(=O)O)cc2C1=O`, the figures for the Concentration in the assay filed under Rattus norvegicus [1] and in the assay filed under Rattus norvegicus [2] (0.05 mM) were 90% and 118%, respectively. On to `O=C(O)COc1ccc2c(c1)C(=O)N(C1CCCC1)C2=O`, for which the Concentration worked out at 91% in the assay listed under Rattus norvegicus [1] and 92% in the assay listed under Rattus norvegicus [2] (0.05 mM). Compound `CN(C(=O)c1ccc(OCCCC(=O)O)c(Cl)c1Cl)C1CCCC1` had a Concentration in the assay listed under Rattus norvegicus [1] of 79%. Same read-out and setting: next, `O=C(O)CCCOc1cc2c(c(Cl)c1Cl)C(=O)N(C1CCCC1)C2=O`: 97%; `CN1Cc2cc(OCCCC(=O)O)ccc2C1=O`: 84%. As to `NS(=O)(=O)c1cc(C(=O)O)c(NCc2ccco2)cc1Cl`, the results for the Concentration in the assay filed under Rattus norvegicus [1] and in the assay listed under Rattus norvegicus [3] were 79% and 21%, respectively. With `C=C(CC)C(=O)c1ccc(OCC(=O)O)c(Cl)c1Cl`, in the assay filed under Rattus norvegicus [1], the Concentration worked out at 78%.

For the compound `O=C(O)CCCOc1ccc2c(c1)C(=O)N(CCCO)C2=O`, the Concentration in the assay listed under Rattus norvegicus [1] turned out to be 75%; in the assay listed under Rattus norvegicus [2] (0.05 mM) it was 83%.

As for `CCN1Cc2cc(OCCCC(=O)O)ccc2C1=O`, the Concentration came to 109% in the assay listed under Rattus norvegicus [4]; 93% in the assay filed under Rattus norvegicus [5]; 67% in the assay filed under Rattus norvegicus [1]; 67% in the assay listed under Rattus norvegicus [2] (setting [6]); 57% in the assay listed under Rattus norvegicus [3]. In the case of `CCCN1C(=O)c2ccc(OCC(=O)O)cc2C1=O`, the results for the Concentration in the assay listed under Rattus norvegicus [1] and in the assay listed under Rattus norvegicus [2] (0.05 mM) were 103% and 110%, respectively. The matching figures for `CCN1C(=O)c2ccc(OCCCC(=O)O)cc2C1=O`: 104% and 76%. For the compound `O=C(O)CCCOc1ccc(C(=O)NC2CCCC2)c(Cl)c1Cl`, the results for the Concentration in the assay listed under Rattus norvegicus [1] and in the assay listed under Rattus norvegicus [2] (0.05 mM) were 93% and 78%, respectively.

`CCCN1C(=O)c2cc(OCCCC(=O)O)c(Cl)c(Cl)c2C1=O`: the Concentration is 74% in the assay filed under Rattus norvegicus [1] and 89% in the assay listed under Rattus norvegicus [2] (setting [6]). With `CCCCCN1C(=O)c2ccc(OCCCC(=O)O)cc2C1=O`, the Concentration in the assay listed under Rattus norvegicus [1] turned out to be 85%; in the assay listed under Rattus norvegicus [2] (0.05 mM), 77%. `O=C(O)CCCOc1ccc2c(c1)C(=O)N(C1CCCCC1)C2=O` showed a Concentration in the assay filed under Rattus norvegicus [1] of 105%. `O=C(O)CCCOc1ccc(C(=O)NC2CCCC2)cc1Cl`: the Concentration in the assay listed under Rattus norvegicus [1] is 83%. In turn, `O=C(O)CCCOc1ccc2c(c1Cl)C(=O)N(C1CCCC1)C2=O` displayed a Concentration in the assay listed under Rattus norvegicus [1] of 107%.

Take `CN1C(=O)c2cc(OCCCC(=O)O)c(Cl)c(Cl)c2C1=O`: the Concentration in the assay listed under Rattus norvegicus [1] stood at 91%. Turning to `CCCCN1Cc2cc(OCCCC(=O)O)ccc2C1=O`, the Concentration in the assay filed under Rattus norvegicus [1] was 97%; in the assay listed under Rattus norvegicus [2] (0.05 mM), 76%. As for `CCCCN1C(=O)c2cc(OCCCC(=O)O)c(Cl)c(Cl)c2C1=O`, the Concentration came to 86% in the assay listed under Rattus norvegicus [1] and 74% in the assay listed under Rattus norvegicus [2] (setting [6]). `O=C(O)CCCOc1ccc(C(=O)NC2CCCC2)cc1Br`: the Concentration in the assay filed under Rattus norvegicus [1] is 74%. As to `CCN1C(=O)c2cc(OCCCC(=O)O)c(Cl)c(Cl)c2C1=O`, the Concentration is 103% in the assay listed under Rattus norvegicus [1] and 83% in the assay filed under Rattus norvegicus [2] (setting [6]). As for `CCCCCCN1C(=O)c2ccc(OCCCC(=O)O)cc2C1=O`, the Concentration amounted to 109% in the assay filed under Rattus norvegicus [1] and 118% in the assay listed under Rattus norvegicus [2] (setting [6]). `O=C(O)CCCOc1c(Cl)cc2c(c1Cl)C(=O)N(C1CCCC1)C2=O` displayed a Concentration in the assay listed under Rattus norvegicus [1] of 94%. In the case of `CCCCN1C(=O)c2cc(Cl)c(OCCCC(=O)O)cc2C1=O`, the Concentration in the assay filed under Rattus norvegicus [1] was 95%; in the assay listed under Rattus norvegicus [2] (setting [6]) it was 81%.

Compound `O=C(O)CCCOc1ccc2c(c1)C(=O)N(C1CCCC1)C2=O` returned a Concentration in the assay filed under Rattus norvegicus [1] of 101%. For the compound `O=C(O)CCCOc1ccc2c(c1)C(=O)N(CCCCO)C2=O`, the Concentration is 106% in the assay filed under Rattus norvegicus [1] and 101% in the assay listed under Rattus norvegicus [2] (0.05 mM). In the case of `O=C(O)CCCOc1cc2c(cc1Cl)C(=O)N(C1CCCC1)C2=O`, the Concentration in the assay filed under Rattus norvegicus [1] amounted to 111%.
